Source: PMC3312318 (Biochemistry, 2012)
Ends that are not written are not given here. Oregon Green 488 = Oregon Green 488 fluorophore

Tests used:
PICK1 PDZ domain = conditions: in words, ref [39], cited from earlier work
PKCα [1] = test: In vitro phosphorylation by PKCα; assay type: biochemical; conditions: in words
Method in brief: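 About 3 μg of purified untagged PICK1 variant was mixed with reaction buffer (Tris pH 7.5, MgCl2, CaCl2), PKC lipid activator, 10 ng PKCα and 2 μCi [γ-32P]ATP, then incubated 30 min at 30 °C. Reactions were stopped on ice with SDS loading buffer and run on SDS-PAGE. 32P and Coomassie bands were quantified, and the phosphorylation/protein density ratio was expressed relative to WT (100%). Mean ± SE, 3–5 experiments.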

PKCα [2] = test: In vitro phosphorylation by PKCα after preincubation with lipid vesicles; assay type: biochemical; conditions: with vs without vesicles
Method in brief: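 Purified untagged PICK1 (~3 μg) was preincubated 30 min on ice with 3 μg Folch fraction type I vesicles extruded to 100 nm, or without vesicles. It was then phosphorylated with 10 ng PKCα, PKC lipid activator, Mg2+/Ca2+ Tris reaction buffer (pH 7.5) and 2 μCi [γ-32P]ATP for 30 min at 30 °C. Read-out was 32P band density over Coomassie protein density.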

[3] = target: T1, PICK1 WT (protein interacting with C-kinase 1), rat (rat, UniProt Q9EP80 1-416); test: fluorescence polarisation
PICK1 S77A, rat [4] = target: T2, PICK1 S77A, rat (rat, UniProt Q9EP80 1-416, S77A); test: fluorescence polarisation
[5] = target: T3, PICK1 S77D, rat (phosphomimic) (rat, UniProt Q9EP80 1-416, S77D); test: fluorescence polarisation
[6] = target: T1, PICK1 WT (protein interacting with …); test: fluorescence polarisation; remark: listed apart in the source
PICK1 S77A, rat [7] = target: T2, PICK1 S77A, rat; test: fluorescence polarisation; remark: listed apart in the source
[8] = target: T3, PICK1 S77D, rat (phosphomimic); test: fluorescence polarisation; remark: listed apart in the source

T1 sequence (Q9EP80 whole entry): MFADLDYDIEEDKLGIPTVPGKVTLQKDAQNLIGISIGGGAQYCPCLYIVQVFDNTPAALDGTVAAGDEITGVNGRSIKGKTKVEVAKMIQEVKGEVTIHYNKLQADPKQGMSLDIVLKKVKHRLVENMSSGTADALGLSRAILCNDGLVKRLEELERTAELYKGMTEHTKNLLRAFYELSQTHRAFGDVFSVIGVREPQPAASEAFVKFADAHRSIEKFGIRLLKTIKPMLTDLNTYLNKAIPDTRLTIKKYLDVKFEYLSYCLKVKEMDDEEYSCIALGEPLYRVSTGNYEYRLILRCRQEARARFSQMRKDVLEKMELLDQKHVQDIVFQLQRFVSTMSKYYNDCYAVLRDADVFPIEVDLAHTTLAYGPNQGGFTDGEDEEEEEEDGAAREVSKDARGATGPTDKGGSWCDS
T3 sequence (Q9EP80 whole entry S77D): as the sequence (Q9EP80 whole entry) above, with S77D counted along it
T2 sequence (Q9EP80 whole entry S77A): as the sequence (Q9EP80 whole entry) above, with S77A counted along it

Molecule | Ki [3] [µM] | Ki (PICK1 S77A, rat [4]) [µM] | Ki [5] [µM] | also measured
EVRQFTLRHWLKD [DAT C13 V to D] |  |  |  | interaction with the PICK1 PDZ domain (PICK1 PDZ domain; last residue changed to aspartate): disrupts the interaction with the PICK1 PDZ domain
OrG DAT C13: DAT C13 with an additional N-terminal cysteine residue coupled to the fluorophore Oregon Green 488 (C(Oregon Green 488)EVRQFTLRHWLKV) |  |  |  | affinity for the PICK1 PDZ domain (PICK1 PDZ domain): highest affinity reported for the PICK1 PDZ domain
PICK1 A87L: PICK1 mutant (A87L) that cannot accommodate a peptide in the PDZ binding pocket |  |  |  | PKCα phosphorylation compared with PICK1 WT (PKCα [1]; n=3-5): phosphorylated to the same level as WT
PICK1 WT: purified rat PICK1, cleaved from GST with thrombin |  |  |  | PKCα in vitro phosphorylation (PKCα [1]; SDS-PAGE, 32P autoradiography, n=3): PICK1 is a substrate for PKCα; fold increase in phosphorylation on addition of lipid vesicles (PKCα [2]): approximately 10 fold
EVRQFTLRHWLKV [DAT C13 (13 C-terminal residues of the human dopamine transporter)] | 1.05 | 1.5 | 1.1 | 
C(Oregon Green 488)EVRQFTLRHWLKV [OrG DAT C13 (DAT C13 with an additional N-terminal cysteine coupled to Oregon Green 488)] |  |  |  | binding result [6]: binds; binding result (PICK1 S77A, rat [7]): binds; binding result [8]: binds
EGYNVYGIESVKI [GluA2 C13 (13 C-terminal residues of human GluA2)] | 7.6 | 9.8 | 8.8 | 
NPQFVHPILQSAV [PKCα C13 (13 C-terminal residues of human protein kinase Cα)] | 49 | 28 | 29 | 
